Assay results from ChEMBL document CHEMBL2021826, “Ester and carbamate ester derivatives of Biochanin A: synthesis and in vitro evaluation of estrogenic and antiproliferative activities” (Bioorg Med Chem, 2012).
Active and inactive are the calls of the source. The calls are words filed in the database; no cut-off is given here.

Assays:
[1] = organism: Homo sapiens; assay: Estrogenic activity at estrogen receptor in human MCF7:D5L cells co-expressing ERE assessed as induction of luciferase gene expression at 1 micoM after 16 hrs by microplate reader relative to untreated vehicle control; assay type: cell-based
How it was run: (§1)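 MCF-7:D5L cells (MCF-7 stably carrying ERE-driven luciferase reporter) plated at 12,000/well in phenol red-free MEM with 1 µg/mL insulin and 5% DCC-FBS. Compounds up to 10 µM, or DMSO (0.1% final), added 72 h after plating. Luciferase read 16 h later, as % of vehicle. Three independent experiments in triplicate.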

[2] = system: MCF7; assay: Antiproliferative activity against estrogen-deficient human MCF7 cells at 10 uM after 72 hrs by MTT assay relative to untreated vehicle control; assay type: functional
How it was run: (§2)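 MCF-7 cells plated at 8000/well in phenol red-free MEM with 1 µg/mL insulin and 5% DCC-FBS (estrogen-free). Compounds up to 10 µM (0.01–10 µM), or DMSO vehicle at 0.1% final, added 24 h after plating. MTT conversion read 72 h later at 550 and 690 nm (reference), as % of vehicle. […] Three independent experiments in triplicate.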

[3] = Estrogenic activity at estrogen receptor in human MCF7:D5L cells co-expressing ERE assessed as induction of luciferase gene expression after 16 hrs by microplate reader; assay type: cell-based; how it was run: as §1
[4] = organism: Homo sapiens; assay: Estrogenic activity at estrogen receptor in human MCF7:D5L cells co-expressing ERE assessed as induction of luciferase gene expression at 10 micoM after 16 hrs by microplate reader relative to untreated vehicle control; assay type: cell-based; how it was run: as §1
[5] = Estrogenic activity at estrogen receptor in human Ishikawa cells assessed as induction of alkaline phosphatase expression after 72 hrs by microplate reader; assay type: cell-based
How it was run: (§3)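 Ishikawa cells plated at 12,000/well in phenol red-free MEM, 1 µg/mL insulin, 5% DCC-FBS. Compounds up to 10 µM, or DMSO (0.1% final), added 24 h after plating. Alkaline phosphatase activity read 72 h later on a plate reader, as % of vehicle-treated cells. […] Three independent experiments in triplicate.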

[6] = system: MCF7; assay: Antiproliferative activity against estrogen-deficient human MCF7 cells at 1 uM after 72 hrs by MTT assay relative to untreated vehicle control; assay type: functional; how it was run: as §2
[7] = system: MCF7; assay: Growth stimulation of human MCF7:D5L cells co-expressing ERE assessed as increase in viable cell number by MTT assay; assay type: functional, cell-based
[8] = system: Ishikawa; assay: Estrogenic activity at estrogen receptor in human Ishikawa cells assessed as induction of alkaline phosphatase expression at 1 uM after 72 hrs by microplate reader relative to untreated vehicle control; assay type: cell-based; how it was run: as §3
[9] = system: Ishikawa; assay: Estrogenic activity at estrogen receptor in human Ishikawa cells assessed as induction of alkaline phosphatase expression at 10 uM after 72 hrs by microplate reader relative to untreated vehicle control; assay type: cell-based; how it was run: as §3
[10] = system: MCF7; assay: Stimulation of proliferation of estrogen-deficient human MCF7 cells after 72 hrs by MTT assay; conditions: MCF7, 72 h
[11] = system: MCF7; assay: Growth stimulation of estrogen-deficient human MCF7 cells at 0.01 to 10 uM after 72 hrs by MTT assay; assay type: functional, cell-based; how it was run: as §2
[12] = system: Ishikawa; assay: Inhibition of estradiol-stimulated cell proliferation of human Ishikawa cells at 10 uM after 72 hrs by MTT assay; assay type: functional, cell-based
[13] = system: Ishikawa; assay: Inhibition of estradiol-stimulated cell proliferation of human Ishikawa cells at 1 uM after 72 hrs by MTT assay; assay type: functional, cell-based
[14] = system: MDA-MB-231; assay: Antiproliferative activity against ERalpha-deficient human MDA-MB-231 cells assessed as inhibition of cell proliferation at 1 uM after 72 hrs by MTT assay; assay type: functional, cell-based
How it was run: (§4)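 MDA-MB-231 breast adenocarcinoma cells in phenol red-free MEM with 1 µg/mL insulin and 5% dextran-coated charcoal-treated FBS. Compound added 24 h after plating, DMSO vehicle at 0.1% final. Viable cells read 72 h later as MTT-formazan absorbance, 550 minus 690 nm reference, expressed as % of vehicle-treated cells.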

[15] = system: MDA-MB-231; assay: Antiproliferative activity against ERalpha-deficient human MDA-MB-231 cells assessed as inhibition of cell proliferation at 10 uM after 72 hrs by MTT assay; assay type: functional; conditions: MDA-MB-231, 72 h; how it was run: as §4
[16] = system: Ishikawa; assay: Growth stimulation of human Ishikawa cells at 10 uM after 72 hrs by MTT assay; assay type: functional, cell-based
[17] = system: Ishikawa; assay: Estrogenic activity at estrogen receptor in human Ishikawa cells assessed as induction of alkaline phosphatase expression at 100 nM after 72 hrs by microplate reader; assay type: cell-based
How it was run: (§5)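 Separate wells received 100 nM PPT, or 100 nM MPP with or without 100 nM DPN. AlkP activity read 72 h after dosing, relative to vehicle. Mean ± SEM of three experiments in triplicate; t-test vs vehicle.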

[18] = organism: Homo sapiens; assay: Estrogenic activity at estrogen receptor in human MCF7:D5L cells co-expressing ERE assessed as induction of luciferase gene expression at 100 nM after 16 hrs by microplate reader in presence of 100 nM ERalpha antagonist MPP; assay type: functional, cell-based
How it was run: (§6)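 Separate wells received 100 nM PPT, or 100 nM MPP with or without 100 nM DPN, added 72 h after plating. Luciferase measured 16 h later relative to vehicle. Mean ± SEM, three experiments in triplicate; t-test vs vehicle.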

[19] = organism: Homo sapiens; assay: Estrogenic activity at estrogen receptor in human MCF7:D5L cells co-expressing ERE assessed as induction of luciferase gene expression at 100 nM after 16 hrs by microplate reader relative to untreated vehicle control; assay type: cell-based; how it was run: as §6
[20] = Estrogenic activity at estrogen receptor in human Ishikawa cells assessed as induction of alkaline phosphatase expression at 100 nM after 72 hrs by microplate reader relative to estradiol in presence of 100 nM ERalpha antagonist MPP; assay type: functional; how it was run: as §5
[21] = system: MCF7; assay: Antiproliferative activity against estrogen-deficient human MCF7 cells after 72 hrs by MTT assay; assay type: functional, cell-based; conditions: MCF7, 72 h; how it was run: as §2
[22] = system: Ishikawa; assay: Estrogenic activity at estrogen receptor in human Ishikawa cells assessed as induction of alkaline phosphatase expression at => 0.1 nM after 72 hrs by microplate reader relative to untreated vehicle control in presence of 100 nM ER destabilizer fulvestrant; assay type: cell-based; how it was run: as §5
[23] = organism: Homo sapiens; assay: Estrogenic activity at estrogen receptor in human MCF7:D5L cells co-expressing ERE assessed as induction of luciferase gene expression at => 0.1 nM after 16 hrs by microplate reader in presence of 100 nM ER destabilizer fulvestrant; assay type: cell-based; how it was run: as §6

Molecule COc1ccc(-c2coc3cc(OC(=O)NCCBr)cc(O)c3c2=O)cc1 has an Efficacy [1] of 531%, an Efficacy [2] of 145% and an EC50 [3] of 220 nM. It also gave an Efficacy [4] of 1050%, an EC50 [5] of 620 nM and an Efficacy [6] of 151%. For the same molecule, the Activity [7] was “inactive”, the Efficacy [8] was 302% and the Efficacy [9] was 440%. The EC50 [10] was 420 nM and the Activity [11] was “Active”.

COc1ccc(-c2coc3cc(OC(=O)CCl)cc(O)c3c2=O)cc1 gave an Efficacy [1] of 823%, an Efficacy [2] of 155% and an EC50 [3] of 140 nM. It also gave an Efficacy [4] of 1310%, an EC50 [5] of 470 nM and an Efficacy [6] of 152%. For the same molecule, the Activity [7] was “inactive”, the Efficacy [8] was 314% and the Efficacy [9] was 354%. The EC50 [10] was 550 nM and the Activity [11] was “Active”.

In the case of CCCCCCCCCCCNC(=O)Oc1cc(O)c2c(=O)c(-c3ccc(OC)cc3)coc2c1, the inhibition [12] is reported as “Active”, the Efficacy [1] is reported as 524% and the Efficacy [2] is reported as 108%. It also gave an EC50 [3] of 320 nM, an Efficacy [4] of 803% and an EC50 [5] of 1700 nM. The inhibition [13] was “Active”, the Efficacy [6] was 117% and the Activity [7] was “inactive”. For the same molecule, the Efficacy [8] was 203%, the Efficacy [9] was 375% and the inhibition [14] was “inactive”. The Activity [11] was “inactive” and the inhibition at 10 µM [15] was 21%.

Molecule COc1ccc(-c2coc3cc(OC(=O)CBr)cc(O)c3c2=O)cc1 has an Efficacy [1] of 584%, an Efficacy [2] of 154% and an EC50 [3] of 180 nM. The Efficacy [4] was 1320%, the EC50 [5] was 520 nM and the Efficacy [6] was 156%. For the same molecule, the Activity [7] was “inactive”, the Efficacy [8] was 332% and the Efficacy [9] was 387%. The EC50 [10] was 280 nM and the Activity [11] was “Active”.

COc1ccc(-c2coc3cc(OC(=O)NCCCl)cc(O)c3c2=O)cc1 gave an Efficacy [1] of 635%, an Efficacy [2] of 166% and an EC50 [3] of 140 nM. For the same molecule, the Efficacy [4] was 1140%, the EC50 [5] was 660 nM and the Efficacy [6] was 139%. The Activity [7] was “inactive”, the Efficacy [8] was 295% and the Efficacy [9] was 445%. The EC50 [10] was 680 nM and the Activity [11] was “Active”.

For COc1ccc(-c2coc3cc(O)cc(O)c3c2=O)cc1 [BIOCHANIN], the Efficacy [1] was 490%, the Efficacy [2] was 167% and the Activity [16] was “Active”. For the same molecule, the EC50 [3] was 300 nM, the Efficacy [4] was 733% and the EC50 [5] was 420 nM. The Efficacy [6] was 161%, the Efficacy [8] was 310% and the Efficacy [9] was 309%. For the same molecule, the EC50 [10] was 210 nM and the Activity [11] was “Active”.

For CCCc1c(-c2ccc(O)cc2)nn(-c2ccc(O)cc2)c1-c1ccc(O)cc1 [PROPYLPYRAZOLETRIOL], the Activity [17] was “Active”, the Activity [18] was “inactive” and the Activity [19] was “Active”. It also gave an Activity [20] of 70%.

In the case of C[C@]12CC[C@@H]3c4ccc(O)cc4CC[C@H]3[C@@H]1CC[C@@H]2O [ESTRADIOL], the Efficacy [1] is reported as 402%, the Efficacy [2] is reported as 185% and the EC50 [3] is reported as 0.0196 nM. The Efficacy [4] was 402%, the EC50 [5] was 0.0246 nM and the EC50 [21] was 0.0064 nM. The Efficacy [6] was 185%, the Efficacy [8] was 440% and the Activity [22] was “inactive”. The Activity [23] was “inactive” and the Efficacy [9] was 440%.
